Experimental data taken from ChEMBL document CHEMBL4038284, “Synthesis of novel quinoline-based 4,5-dihydro-1H-pyrazoles as potential anticancer, antifungal, antibacterial and antiprotozoal agents” (Eur J Med Chem, 2017).
Active and inactive are the calls of the source. No cut-off for these calls is given here.

Columns and labels:
OVCAR-8 = experiment: Growth inhibition of human OVCAR8 cells at 10 uM incubated for 48 hrs by sulforhodamine B assay; type: functional, cell-based
How it was run: (§1)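 NCI 60-line panel, single 10 μM dose. Cells were grown in RPMI-1640 with 5% FBS and 2 mM L-glutamine and pre-incubated 24 h before compound addition (DMSO stock). Exposure was 48 h at 37 °C, 5% CO2. Cells were fixed with cold TCA (10% final), stained with 0.4% SRB, bound dye dissolved in 10 mM Tris base, A515 read. Growth was taken relative to time-zero and untreated control plates.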

HCT-15 = experiment: Growth inhibition of human HCT15 cells at 10 uM incubated for 48 hrs by sulforhodamine B assay; type: functional, cell-based
How it was run: (§2)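 NCI 60-cell-line screen at a single 10 µM dose. Cells in RPMI-1640 with 5% FBS and 2 mM L-glutamine, pre-incubated 24 h, then treated for 48 h at 37 °C. TCA fixation, sulforhodamine B staining, absorbance at 515 nm. Percentage growth calculated against time-zero and untreated controls.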

SF-295 = experiment: Growth inhibition of human SF295 cells at 10 uM incubated for 48 hrs by sulforhodamine B assay; type: functional, cell-based; how it was run: as §1
HOP-62 = experiment: Growth inhibition of human HOP62 cells at 10 uM incubated for 48 hrs by sulforhodamine B assay; type: functional, cell-based; how it was run: as §2
T47D = experiment: Growth inhibition of human T47D cells at 10 uM incubated for 48 hrs by sulforhodamine B assay; type: functional, cell-based
How it was run: (§3)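 NCI-60 single-dose screen at 10 µM for 48 h. Cells were grown in RPMI-1640 with 5% FBS and 2 mM L-glutamine and preincubated 24 h before compound. Time-zero plates were TCA-fixed at compound addition. After exposure, cells were TCA-fixed, stained with SRB and read at 515 nm. Percentage growth was calculated against time-zero and untreated-control absorbances.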

MOLT-4 = experiment: Growth inhibition of human MOLT4 cells at 10 uM incubated for 48 hrs by sulforhodamine B assay; type: functional, cell-based; how it was run: as §1
NCI-H522 = experiment: Growth inhibition of human NCI-H522 cells at 10 uM incubated for 48 hrs by sulforhodamine B assay; type: functional, cell-based; how it was run: as §1
Candida albicans = experiment: Growth inhibition of Candida albicans ATCC 10231 at 31.25 ug/ml incubated for 48 hrs under dark condition by broth microdilution method relative to control; type: functional; settings: ATCC 10231, 48 h, read-out: GI
How it was run: (§4)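 CLSI M27-A3 broth microdilution in RPMI-1640, DMSO ≤1%. Inoculum 1-5 × 10^3 CFU/mL. Incubated 48 h at 30 °C, dark. % inhibition = 100 − (OD405 test − sterility control)/(OD405 growth control − sterility control), with growth and sterility control wells. Triplicate.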

SNB-75 = experiment: Growth inhibition of human SNB75 cells at 10 uM incubated for 48 hrs by sulforhodamine B assay; type: functional, cell-based; how it was run: as §3
A498 = experiment: Growth inhibition of human A498 cells at 10 uM incubated for 48 hrs by sulforhodamine B assay; type: functional, cell-based; how it was run: as §2
MDA-MB-231 = experiment: Growth inhibition of human MDA-MB-231 cells at 10 uM incubated for 48 hrs by sulforhodamine B assay; type: functional, cell-based; how it was run: as §1
NCI/ADR-RES = experiment: Growth inhibition of human NCI/ADR-RES cells at 10 uM incubated for 48 hrs by sulforhodamine B assay; type: functional, cell-based; how it was run: as §1
U-251 = experiment: Growth inhibition of human U251 cells at 10 uM incubated for 48 hrs by sulforhodamine B assay; type: functional, cell-based; how it was run: as §3
SK-MEL-5 = experiment: Growth inhibition of human SK-MEL-5 cells at 10 uM incubated for 48 hrs by sulforhodamine B assay; type: functional, cell-based; how it was run: as §3
NCI-H322M = experiment: Growth inhibition of human NCI-H322M cells at 10 uM incubated for 48 hrs by sulforhodamine B assay; type: functional, cell-based; how it was run: as §1
DU-145 = experiment: Growth inhibition of human DU145 cells at 10 uM incubated for 48 hrs by sulforhodamine B assay; type: functional, cell-based; how it was run: as §2
BT-549 = experiment: Growth inhibition of human BT549 cells at 10 uM incubated for 48 hrs by sulforhodamine B assay; type: functional, cell-based; how it was run: as §2
Cryptococcus neoformans [1] = experiment: Antifungal activity against Cryptococcus neoformans ATCC 32264 incubated for 48 hrs under dark condition by broth microdilution method; type: functional; settings: ATCC 32264, 48 h
How it was run: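 CLSI M27-A3 broth microdilution in RPMI-1640, DMSO ≤1%, compounds at 250-0.98 µg/mL final. Inoculum 1-5 × 10^3 CFU/mL. Incubated 48 h at 30 °C in a moist dark chamber, read at OD405. MIC80 and MIC50 taken from % inhibition dose-response curves (mean ± SEM, triplicate). Amphotericin B was the positive control.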

EKVX = experiment: Growth inhibition of human EKVX cells at 10 uM incubated for 48 hrs by sulforhodamine B assay; type: functional, cell-based; how it was run: as §2
Klebsiella pneumoniae = experiment: Antibacterial activity against carbapenemase positive Klebsiella pneumoniae BAA 1705 after 24 hrs by resazurin dye based microdilution assay; type: functional; settings: BAA 1705, 24 h
How it was run: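 MIC taken as the lowest concentration giving visible inhibition and/or by resazurin (1 mg/mL). Gentamicin was the control. Run in duplicate, repeated at least three times.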

CAKI-1 = experiment: Growth inhibition of human Caki1 cells at 10 uM incubated for 48 hrs by sulforhodamine B assay; type: functional, cell-based; how it was run: as §2
786-0 = experiment: Growth inhibition of human 786-0 cells at 10 uM incubated for 48 hrs by sulforhodamine B assay; type: functional, cell-based; how it was run: as §2
Cryptococcus neoformans [2] = experiment: Growth inhibition of Cryptococcus neoformans ATCC 32264 at 250 ug/ml incubated for 48 hrs under dark condition by broth microdilution method relative to control; type: functional; settings: ATCC 32264, 48 h, read-out: GI; how it was run: as §4
SK-MEL-2 = experiment: Growth inhibition of human SK-MEL-2 cells at 10 uM incubated for 48 hrs by sulforhodamine B assay; type: functional, cell-based; how it was run: as §3
HOP-92 = experiment: Growth inhibition of human HOP92 cells at 10 uM incubated for 48 hrs by sulforhodamine B assay; type: functional, cell-based; how it was run: as §1
SK-OV-3 = experiment: Growth inhibition of human SKOV3 cells at 10 uM incubated for 48 hrs by sulforhodamine B assay; type: functional, cell-based; how it was run: as §3
SF-268 = experiment: Growth inhibition of human SF268 cells at 10 uM incubated for 48 hrs by sulforhodamine B assay; type: functional, cell-based; how it was run: as §1
NCI-H23 = experiment: Growth inhibition of human NCI-H23 cells at 10 uM incubated for 48 hrs by sulforhodamine B assay; type: functional, cell-based; how it was run: as §1
Staphylococcus aureus = experiment: Antibacterial activity against methicillin-resistant Staphylococcus aureus ATCC 43300 after 24 hrs by resazurin dye based microdilution assay; type: functional; settings: ATCC 43300, 24 h
How it was run: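 Broth microdilution in Mueller Hinton broth, inoculum 5 × 10^5 – 8 × 10^5. Compound stocks diluted in MHB with 5% DMSO and 0.1% Tween 80. Incubation 24 h at 35-37 °C. MIC is the lowest concentration with visible growth inhibition and/or by resazurin (1 mg/mL) read-out. Gentamicin as control. Run in duplicate, replicated at least three times.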

Cryptococcus neoformans [3] = experiment: Growth inhibition of Cryptococcus neoformans ATCC 32264 at 31.25 ug/ml incubated for 48 hrs under dark condition by broth microdilution method relative to control; type: functional; settings: ATCC 32264, 48 h, read-out: GI; how it was run: as §4
A549 = experiment: Growth inhibition of human A549/ATCC cells at 10 uM incubated for 48 hrs by sulforhodamine B assay; type: functional, cell-based; how it was run: as §2

Row | SMILES | growth inhibition (GI) (OVCAR-8) | growth inhibition (GI) (HCT-15) | growth inhibition (GI) (SF-295) | growth inhibition (GI) (HOP-62) | growth inhibition (GI) (T47D) | growth inhibition (GI) (MOLT-4) | growth inhibition (GI) (NCI-H522) | inhibition of growth at 31.25 µg/mL (Candida albicans) | growth inhibition (GI) (SNB-75) | growth inhibition (GI) (A498) | growth inhibition (GI) (MDA-MB-231) | growth inhibition (GI) (NCI/ADR-RES) | growth inhibition (GI) (U-251) | growth inhibition (GI) (SK-MEL-5) | growth inhibition (GI) (NCI-H322M) | growth inhibition (GI) (DU-145) | growth inhibition (GI) (BT-549) | MIC50 (Cryptococcus neoformans [1]) | MIC80 (Cryptococcus neoformans [1]) | growth inhibition (GI) (EKVX) | further results
1 | COc1cc(C2=NN(c3ccc(Cl)cc3)C(c3cccc(Nc4ccnc5cc(Cl)ccc45)c3)C2)cc(OC)c1OC (centres undefined) | inactive | inactive | inactive | inactive | inactive | inactive | inactive | 8.05% | inactive | inactive | inactive | inactive | inactive | inactive | inactive | inactive | inactive | ≥ 250 µg/mL | ≥ 250 µg/mL | inactive | MIC (Klebsiella pneumoniae): > 1000 µg/mL; growth inhibition (GI) (CAKI-1): inactive; growth inhibition (GI) (786-0): inactive; inhibition of growth at 250 µg/mL (Cryptococcus neoformans [2]): 21.7%; growth inhibition (GI) (SK-MEL-2): inactive; growth inhibition (GI) (HOP-92): inactive; growth inhibition (GI) (SK-OV-3): inactive; growth inhibition (GI) (SF-268): inactive; growth inhibition (GI) (NCI-H23): inactive; MIC (Staphylococcus aureus): > 1000 µg/mL; inhibition of growth at 31.25 µg/mL (Cryptococcus neoformans [3]): 12.5%; growth inhibition (GI) (A549): inactive
2 | COc1ccc(C2=NN(c3ccccc3)C(c3cccc(Nc4ccnc5cc(Cl)ccc45)c3)C2)cc1 (centres undefined) | inactive | inactive | inactive | inactive | inactive | inactive | inactive | 13.4% | inactive | inactive | inactive | inactive | inactive | inactive | inactive | inactive | inactive | ≥ 250 µg/mL | ≥ 250 µg/mL | inactive | MIC (Klebsiella pneumoniae): > 1000 µg/mL; growth inhibition (GI) (CAKI-1): inactive; growth inhibition (GI) (786-0): inactive; inhibition of growth at 250 µg/mL (Cryptococcus neoformans [2]): 32.2%; growth inhibition (GI) (SK-MEL-2): inactive; growth inhibition (GI) (HOP-92): inactive; growth inhibition (GI) (SK-OV-3): inactive; growth inhibition (GI) (SF-268): inactive; growth inhibition (GI) (NCI-H23): inactive; MIC (Staphylococcus aureus): > 1000 µg/mL; inhibition of growth at 31.25 µg/mL (Cryptococcus neoformans [3]): 7.77%; growth inhibition (GI) (A549): inactive
